Screens as filed in PubChem.
S1P1 ag pot: S1P1 agonists and agonism potentiators, primary screen, cell-based, primary and confirmation screens, CRE-bla reporter; AID 449, 2006; 56,000 tested, 0.57% active; S1P1 CRE-bla cells, forskolin, beta-lactamase FRET, potentiator mode; S1P1 agonist co-added at EC20, 2 nM; 100% = saturating reference agonist, 0% = basal; activation, % at 9.5 µM;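 active = activation above a cutoff set at the mean activation of all tested compounds plus 3 SD, cut at about 54% in these data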;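 note: forskolin at 4 µM as EC80 and the EC20 agonist is SEW2871; 100% = SEW2871 at its EC100 plus forskolin at EC80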
M1 agonist: M1 muscarinic receptor agonists, primary screen, CHO-M1 cells, Fluo-4 calcium, agonist mode. Fluo-4 calcium fluorescence; active compounds read high. B-score at 10 µM. 64,000 tested, 3% active. Muscarinic acetylcholine receptor M1;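 active = fluorescence rise, raw or as B-score row- and column-corrected plate score, outside the 99.7% band of its plate's samples, either direction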
TNAP act mid DEA: human TNAP enzyme activators, primary screen, biochemical, luminescent, intermediate phosphate acceptor level; activation factor at 20 µM; 64,000 tested, under 10 active; Alkaline phosphatase, tissue-nonspecific isozyme (Homo sapiens), P05186; purified TNAP, CDP-star luminescence, 100 mM DEA, 30 min; active compounds read high; scale: 0 levamisole-inhibited, 1 vehicle-only enzyme; AID 813, 2007;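 active = activation factor of at least 2 at 20 µM, relative to controls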
D1 allo mod: D1 CRE-luciferase signal change, two-sided – cell-based, HEK293 D1, dopamine EC30, D1 allosteric modulator project, primary screen | B-score at 10 µM | dopamine EC30 potentiation; actives deviate in either direction | 58,000 tested, 5.9% active | AID 641, 2007 | D(1A) dopamine receptor (Homo sapiens), P21728;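 active = luminescence count or its row- and column-corrected plate score outside the 99.7% band of the plate's sample wells, on either side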
Target sequence (P21728 whole entry, looked up): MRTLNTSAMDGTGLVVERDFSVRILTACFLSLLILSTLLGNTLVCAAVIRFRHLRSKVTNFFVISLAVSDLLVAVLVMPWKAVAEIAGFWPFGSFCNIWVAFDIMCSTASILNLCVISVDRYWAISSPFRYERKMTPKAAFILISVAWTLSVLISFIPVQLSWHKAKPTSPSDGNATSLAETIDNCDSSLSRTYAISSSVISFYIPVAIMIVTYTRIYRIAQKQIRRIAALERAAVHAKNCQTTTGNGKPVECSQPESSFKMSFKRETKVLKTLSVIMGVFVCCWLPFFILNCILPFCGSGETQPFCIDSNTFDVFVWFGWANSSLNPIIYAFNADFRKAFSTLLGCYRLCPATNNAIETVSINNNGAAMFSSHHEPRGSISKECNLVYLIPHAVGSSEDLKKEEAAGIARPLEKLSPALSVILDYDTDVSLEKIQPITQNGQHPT
M1 antagonist: antagonists of rat M1 muscarinic receptor; AID 628, 2007; CHO-M1 cells, Fluo-4 calcium, ACh EC80 antagonist mode; active compounds read low; B-score at 10 µM; 64,000 tested, 3.4% active;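 active = calcium fluorescence response, raw or row-and-column corrected B-score, differing from the plate sample mean either way at a set confidence level, mostly lower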
S1P3 agonist: human S1P3 receptor agonists, primary screen, cell-based, primary and confirmation, NFAT-BLA reporter; Sphingosine 1-phosphate receptor 3 (Homo sapiens), Q99500; S1P3 NFAT-BLA reporter cells, agonism, FRET ratio; relative to 1 µM S1P, basal subtracted; activation, % at 4.5 µM; 60,000 tested, 0.1% active;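 active = activation above the screen-wide mean plus 3 SD, cut at about 4.5% in these data, passing the limit was not always enough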
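material = human S1P3 NFAT-BLA reporter CHO cells | schedule = 4 h compound at 37 °C, 2 h substrate at RT | measured by = fluorescent BLA substrate, ex 405 nm, em 460/535 nm ratio | controls = 1 µM S1P reference | replication = primary once, confirmation triplicate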
* hit, by the source's call; nt = no result shown. Most compounds without a hit are left out; they make up all but 11% or so of the library.

SMILES | S1P1 ag pot | M1 agonist | TNAP act mid DEA | D1 allo mod | M1 antagonist | S1P3 agonist
Cc1ccc(/C=c2\sc3nc(-c4ccccc4Br)nn3c2=O)o1 | -6 | -2.4 | 0.7 | 0.55 | -0.48 | -1
Cc1cc(C(=O)Nc2ccccn2)cs1 | -3 | 0.58 | 0.9 | -3.8* | 0.53 | -1
O=c1c2ccccc2ncn1-c1ccc2c(c1)OCCO2 | 8 | -0.16 | 0.9 | -1.5 | -0.19 | -1
CCCCOc1ccc(CNn2c(C)nc3ccccc3c2=O)cc1 | 28 | -0.48 | 0.8 | nt | 0.0013 | -1
CC(C)n1c(SCc2ccc(Cl)cc2)nc2c1c(=O)[nH]c(=O)n2C | -49 | -0.14 | 0.9 | 1.9 | 0.092 | -1
COc1ccccc1N1CCN(C(=O)c2oc3ccccc3c2C)CC1 | -5 | 0.77 | 1 | -0.9 | -4.5* | 0
CC1CCCCN1CCNC(=O)c1ccc2c(=O)n(CCc3ccccc3)c(=O)[nH]c2c1 (stereo not given) | nt | -1.4 | 0.8 | -3.7* | -0.85 | nt
CCOc1ccc2[nH]c(=O)c(CN(Cc3nnnn3Cc3ccco3)C3CCCCC3)cc2c1 | -23 | 3.6* | 0.9 | nt | -1.5 | -1
Nc1cccc(-c2nc3ccccc3[nH]2)c1 | -27 | -0.079 | nt | -0.67 | 0.96 | 0
CCCCCCNC(=O)C(C#N)c1nc2ccccc2nc1N1CCCC1 (stereo not given) | 22 | -0.099 | 0.8 | -1.1 | 1.1* | -2
Cc1nc2ccccc2c(=O)n1NC(=O)COc1ccccc1 | 2 | nt | 1 | -2.9* | nt | -2
Cc1ccc(Cn2c(Sc3nccc(C)n3)nc3c2c(=O)[nH]c(=O)n3C)cc1 | nt | -0.11 | 0.9 | nt | 0.41 | nt
O=P1(c2ccccc2)C=Cn2c1cc1c2CCCC1 (stereo not given) | -16 | -0.28 | 1 | -1.4 | 0.58 | 1
CC(C)c1ccc(OCC(O)CN2CCN(c3ccccc3)CC2)cc1 (stereo not given) | -2 | 0.27 | 0.9 | -4.5* | -1.7 | 0
O=C(c1cc2c(=O)oc3ccccc3c2s1)N1CCOCC1 | -16 | nt | 1 | -4.6* | nt | 0
CCOC(=O)CNc1c(N2CCN(c3ccccn3)CC2)c(=O)c1=O | 5 | 0.31 | 0.9 | 0.51 | 1.1* | -2
CC1CCN(CCNC(=O)c2ccc3c(=O)n(CCc4ccccc4)c(=O)[nH]c3c2)CC1 | nt | -2* | 0.9 | -1.1 | 0.17 | nt
CCCCC(=O)NC(Nc1nc(C2CC2)cs1)(C(=O)OCC)C(F)(F)F (stereo not given) | -20 | 0.93 | 1 | -0.47 | -2.2 | 5.3*
CCNc1nc(NCC)n2c(SCc3ccc(F)cc3)nnc2n1 | 10 | nt | 1 | nt | nt | -2
Cc1cc(-n2c(=O)c(C#N)cc3c(=O)n4ccccc4nc32)no1 | -124 | nt | 0.9 | -0.31 | nt | 11*
O=C(CN1CCC(n2nnc3cc(F)ccc32)CC1)NC1CC1 | 4 | -0.99 | 0.9 | 0.22 | 0.16 | 0
COc1ccc(/C(O)=C2/C(=O)C(=O)N(CCCN(C)C)C2c2ccco2)cc1Cl (stereo not given) | 4 | 35* | 0.8 | 0.24 | -0.73 | -4
